In brackets after ≈: the same amount, converted by molar mass. Activity calls are given as the source filed them. The calls are words filed in the database; no cut-off is given here.
How the values were obtained:
[1] = system: Escherichia coli; assay: Antibacterial activity against Escherichia coli ATCC 25922 assessed as fold reduction of MIC in presence of efflux pump inhibitor PAbetaN incubated for 18 hrs by CLSI broth microdilution method; format: functional
Method in brief: (§1)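 MICs determined with and without PAβN at 50 mg/L in Mueller-Hinton broth containing 1 mM MgSO₄. 2-fold serial dilutions per CLSI. Fold change taken from the paired MICs after 35 °C, 18 h.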

[2] = system: Escherichia coli; assay: Antibacterial activity against Escherichia coli ATCC 25922 assessed as diameter of zone inhibition measured after 18 hrs by CLSI disc diffusion method; format: functional
Method in brief: (§2)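 Disc diffusion on Mueller-Hinton II agar. Compounds dissolved in DMSO. Strains stored at -80 °C and subcultured twice on tryptic soy agar before testing. Inhibition zones read after 35 °C, 18 h.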

[3] = system: Enterococcus faecium; assay: Antibacterial activity against Enterococcus faecium ATCC 6057 assessed as diameter of zone inhibition measured after 18 hrs by CLSI disc diffusion method; format: functional; method in brief: as §2
[4] = system: Serratia marcescens; assay: Antibacterial activity against Serratia marcescens ATCC 13880 assessed as fold reduction of MIC in presence of efflux pump inhibitor PAbetaN incubated for 18 hrs by broth microdilution method; format: functional; method in brief: as §1
[5] = system: Pseudomonas aeruginosa; assay: Antibacterial activity against Pseudomonas aeruginosa ATCC 27853 measured after 18 hrs by CLSI broth dilution method; format: functional; conditions: ATCC 27853, 18 h
Method in brief: (§3)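 Broth MIC in Mueller-Hinton II broth following CLSI, compounds dissolved in DMSO. Strains subcultured twice on tryptic soy agar before testing. Growth read after 35 °C, 18 h.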

[6] = system: Bordetella bronchiseptica; assay: Antibacterial activity against Bordetella bronchiseptica ATCC 4617 measured after 18 hrs by CLSI broth dilution method; format: functional; conditions: ATCC 4617, 18 h; method in brief: as §3
[7] = system: Enterococcus faecalis; assay: Antibacterial activity against Enterococcus faecalis ATCC 29212 assessed as diameter of zone inhibition measured after 18 hrs by CLSI disc diffusion method; format: functional; method in brief: as §2
[8] = system: Staphylococcus epidermidis; assay: Antibacterial activity against Staphylococcus epidermidis ATCC 12228 assessed as diameter of zone inhibition measured after 18 hrs by CLSI disc diffusion method; format: functional; method in brief: as §2
[9] = system: Proteus mirabilis; assay: Antibacterial activity against Proteus mirabilis ATCC 12453 assessed as fold reduction of MIC in presence of efflux pump inhibitor PAbetaN incubated for 18 hrs by broth microdilution method; format: functional; method in brief: as §1
[10] = system: Burkholderia cepacia; assay: Antibacterial activity against Burkholderia cepacia ATCC 25416 assessed as diameter of zone inhibition measured after 18 hrs by CLSI disc diffusion method; format: functional; method in brief: as §2
[11] = system: Acinetobacter baumannii; assay: Antibacterial activity against Acinetobacter baumannii ATCC 19606 assessed as diameter of zone inhibition measured after 18 hrs by CLSI disc diffusion method; format: functional; method in brief: as §2
[12] = system: Saccharomyces cerevisiae; assay: Antifungal activity against Saccharomyces cerevisiae ATCC 9763 diameter of zone inhibition incubated for 24 hrs by CLSI disc diffusion method; format: functional
Method in brief: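 Disc-diffusion run on Mueller-Hinton II agar with 2% glucose and 0.5 mg/L methylene blue, using compounds in DMSO. Yeast was precultured on Sabouraud dextrose agar (24–48 h, 30 °C). Zones read after 24 h at 35 °C.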

[13] = system: Candida tropicalis; assay: Antifungal activity against Candida tropicalis IBA 171 assessed as diameter of zone inhibition incubated for 24 hrs by CLSI disc diffusion method; format: functional
Method in brief: (§4)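 Yeast disc diffusion on Mueller-Hinton agar supplemented with 2% glucose and 0.5 mg/L methylene blue. Compounds in DMSO. Yeasts subcultured on Sabouraud dextrose agar before testing. Zones read after 35 °C, 24 h.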

[14] = system: Klebsiella pneumoniae; conditions: ATCC 13883
[15] = system: Acinetobacter baumannii; assay: Antibacterial activity against Acinetobacter baumannii ATCC 19606 assessed as fold reduction of MIC in presence of efflux pump inhibitor PAbetaN incubated for 18 hrs by broth microdilution method; format: functional; method in brief: as §1
[16] = system: Escherichia coli; assay: Antibacterial activity against Escherichia coli ATCC 25922 measured after 18 hrs by CLSI broth dilution method; format: functional; conditions: ATCC 25922, 18 h; method in brief: as §3
[17] = system: Klebsiella pneumoniae; assay: Antibacterial activity against Klebsiella pneumoniae ATCC 13883 assessed as fold reduction of MIC in presence of efflux pump inhibitor PAbetaN incubated for 18 hrs by broth microdilution method; format: functional; method in brief: as §1
[18] = system: Pseudomonas aeruginosa; assay: Antibacterial activity against Pseudomonas aeruginosa ATCC 27853 assessed as fold reduction of MIC in presence of efflux pump inhibitor PAbetaN incubated for 18 hrs microdilution method; format: functional; method in brief: as §1
[19] = system: Stenotrophomonas maltophilia; assay: Antibacterial activity against Stenotrophomonas maltophilia ATCC 13637 measured after 18 hrs by CLSI broth dilution method; format: functional; conditions: ATCC 13637, 18 h; method in brief: as §3
[20] = system: Pichia kudriavzevii; assay: Antifungal activity against Candida krusei ATCC 6258 assessed as decrease in fungal cell growth at 0.78 to 12.5 mg/L incubated for 24 hrs by CLSI broth dilution method; format: functional; conditions: ATCC 6258, 24 h
Method in brief: (§5)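 Yeast broth dilution in RPMI 1640 with 2% glucose, compounds in DMSO. Yeasts pre-grown on Sabouraud dextrose agar. Growth read after 35 °C, 24 h.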

[21] = system: Pseudomonas aeruginosa; assay: Antibacterial activity against Pseudomonas aeruginosa ATCC 27853 assessed as diameter of zone inhibition measured after 18 hrs by CLSI disc diffusion method; format: functional, organism-based; method in brief: as §2
[22] = system: Enterococcus faecium; assay: Antibacterial activity against Enterococcus faecium ATCC 6057 measured after 18 hrs by CLSI broth dilution method; format: functional; conditions: ATCC 6057, 18 h; method in brief: as §3
[23] = system: Meyerozyma guilliermondii; assay: Antifungal activity against Candida guilliermondii IBA 155 assessed as diameter of zone inhibition incubated for 24 hrs by CLSI disc diffusion method; format: functional; method in brief: as §4
[24] = system: Candida parapsilosis; assay: Antifungal activity against Candida parapsilosis ATCC 22019 assessed as diameter of zone inhibition incubated for 24 hrs by CLSI disc diffusion method; format: functional; method in brief: as §4
[25] = system: Enterobacter cloacae; assay: Antibacterial activity against Enterobacter cloacae DSM 6234 assessed as diameter of zone inhibition measured after 18 hrs by CLSI disc diffusion method; format: functional; method in brief: as §2
[26] = system: Staphylococcus aureus; assay: Antibacterial activity against Staphylococcus aureus ATCC 6538P measured after 18 hrs by CLSI broth dilution method; format: functional; method in brief: as §3
[27] = system: Staphylococcus aureus; assay: Antibacterial activity against Staphylococcus aureus ATCC 6538P assessed as diameter of zone inhibition measured after 18 hrs by CLSI disc diffusion method; format: functional; method in brief: as §2
[28] = system: Bordetella bronchiseptica; assay: Antibacterial activity against Bordetella bronchiseptica ATCC 4617 assessed as diameter of zone inhibition measured after 18 hrs by CLSI disc diffusion method; format: functional; method in brief: as §2
[29] = system: Klebsiella pneumoniae; assay: Antibacterial activity against Klebsiella pneumoniae ATCC 13883 measured after 18 hrs by CLSI broth dilution method; format: functional; conditions: ATCC 13883, 18 h; method in brief: as §3
[30] = system: Candida albicans; assay: Antifungal activity against Candida albicans ATCC 90028 assessed as decrease in fungal cell growth at 0.78 to 12.5 mg/L incubated for 24 hrs by CLSI broth dilution method; format: functional; conditions: ATCC 90028, 24 h; method in brief: as §5
[31] = system: Burkholderia cepacia; assay: Antibacterial activity against Burkholderia cepacia ATCC 25416 measured after 18 hrs by CLSI broth dilution method; format: functional; conditions: ATCC 25416, 18 h; method in brief: as §3
[32] = system: Candida albicans; assay: Antifungal activity against Candida albicans ATCC 90028 assessed as diameter of zone inhibition incubated for 24 hrs by CLSI disc diffusion method; format: functional; method in brief: as §4
[33] = system: Acinetobacter baumannii; assay: Antibacterial activity against Acinetobacter baumannii ATCC 19606 measured after 18 hrs by CLSI broth dilution method; format: functional; conditions: ATCC 19606, 18 h; method in brief: as §3

SMILES	fold change (FC) [1]	diameter of the inhibition zone (DIZ) [2]	diameter of the inhibition zone (DIZ) [3]	fold change (FC) [4]	MIC [5] [µg/mL]	MIC [6] [µg/mL]	diameter of the inhibition zone (DIZ) [7]	diameter of the inhibition zone (DIZ) [8] [mm]	fold change (FC) [9]	diameter of the inhibition zone (DIZ) [10]	diameter of the inhibition zone (DIZ) [11]	diameter of the inhibition zone (DIZ) [12]	diameter of the inhibition zone (DIZ) [13]	DIZ [14]	fold change (FC) [15]	MIC [16] [µg/mL]	fold change (FC) [17]	fold change (FC) [18]	MIC [19] [µg/mL]	MIC [20] [µg/mL]	other results
C[Si]1(C)OB(O)c2cc3c(c(F)c21)COB3O	16	inactive	16 mm	16	> 400	200 (≈ 794 µM)	18 mm	34	8	inactive	inactive	inactive	inactive	inactive	8	400 (≈ 1590 µM)	32	8	200 (≈ 794 µM)	> 400	diameter of the inhibition zone (DIZ) [21]: inactive; MIC [22]: 50 µg/mL (≈ 198 µM); diameter of the inhibition zone (DIZ) [23]: inactive; diameter of the inhibition zone (DIZ) [24]: inactive; diameter of the inhibition zone (DIZ) [25]: inactive; MIC [26]: 3.12 µg/mL (≈ 12.4 µM); diameter of the inhibition zone (DIZ) [27]: 20 mm; diameter of the inhibition zone (DIZ) [28]: 13 mm; MIC [29]: > 400 µg/mL; MIC [30]: 100 µg/mL (≈ 397 µM); MIC [31]: > 400 µg/mL; diameter of the inhibition zone (DIZ) [32]: inactive; MIC [33]: > 400 µg/mL
C[Si]1(C)OB(O)c2c(C=O)cc(F)c(F)c21	64	inactive	inactive	2	> 400	400 (≈ 1650 µM)	inactive	28	2	inactive	inactive	13 mm	11 mm	inactive	2	> 400	32	4	400 (≈ 1650 µM)	> 400	diameter of the inhibition zone (DIZ) [21]: inactive; MIC [22]: 400 µg/mL (≈ 1650 µM); diameter of the inhibition zone (DIZ) [23]: 12 mm; diameter of the inhibition zone (DIZ) [24]: inactive; diameter of the inhibition zone (DIZ) [25]: inactive; MIC [26]: 50 µg/mL (≈ 207 µM); diameter of the inhibition zone (DIZ) [27]: 21 mm; diameter of the inhibition zone (DIZ) [28]: inactive; MIC [29]: > 400 µg/mL; MIC [30]: 400 µg/mL (≈ 1650 µM); MIC [31]: > 400 µg/mL; diameter of the inhibition zone (DIZ) [32]: 11 mm; MIC [33]: 400 µg/mL (≈ 1650 µM)
